CAL PDZ FP-1 = CAL PDZ peptide-binding inhibitors, primary screen, biochemical, fluorescence polarization, Cer-tagged CAL PDZ, HTS | Golgi-associated PDZ and coiled-coil motif-containing protein (Homo sapiens), Q9HD26 | purified CAL PDZ, TMR-peptide fluorescence polarization, 1 h | inhibition, % at 20 µM | 330,000 compounds, 0.02% hits | AID 504414, 2011;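 active = highest replicate inhibition of at least 40%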;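 note: plate controls were DMSO neutral control wells for no effect and unlabeled competitor peptide control wells for full effect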
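Material: tagged CAL PDZ protein CerCALP, purified; buffer or medium: sodium phosphate/NaCl buffer pH 7.4 with TCEP, IgG, Thesit; also added: fluorescent TMR peptide probe; schedule: 1 h incubation at room temperature before polarization reading; technique: fluorescence polarization from S- and P-plane intensities, G-factor corrected; control set: unlabelled peptide and DMSO controls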
SR-BI HDL uptake = inhibitors of SR-BI mediated HDL lipid uptake, primary screen, ldlA[mSR-BI] cells, fluorescence, single point. Scavenger receptor class B member 1 (Mus musculus), Q61009. ldlA[mSR-BI] CHO cells, DiI-HDL uptake fluorescence, 3 h. inhibition, % at 12.5 µM. 320,000 compounds, 0.96% hits. AID 488896, 2010;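 active = mean replicate inhibition of at least 70% and a set share of replicates each scoring 70 or more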;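 note: 0% = median of neutral control wells and 100% = median of positive control wells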
Target sequence (Q61009 whole entry, looked up): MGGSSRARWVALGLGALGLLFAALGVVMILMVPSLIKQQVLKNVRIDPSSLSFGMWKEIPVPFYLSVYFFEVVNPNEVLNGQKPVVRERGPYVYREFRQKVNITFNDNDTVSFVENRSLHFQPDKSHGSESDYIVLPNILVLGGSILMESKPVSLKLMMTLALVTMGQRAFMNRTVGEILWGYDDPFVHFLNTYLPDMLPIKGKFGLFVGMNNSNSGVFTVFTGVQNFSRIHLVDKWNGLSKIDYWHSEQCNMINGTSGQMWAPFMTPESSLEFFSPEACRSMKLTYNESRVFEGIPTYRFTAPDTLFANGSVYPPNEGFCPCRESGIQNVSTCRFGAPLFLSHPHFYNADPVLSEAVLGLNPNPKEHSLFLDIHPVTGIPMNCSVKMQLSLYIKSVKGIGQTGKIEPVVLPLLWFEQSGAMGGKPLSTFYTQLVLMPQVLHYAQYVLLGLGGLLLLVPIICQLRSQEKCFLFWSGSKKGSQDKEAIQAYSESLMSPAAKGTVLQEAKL
SR-BI uptake up = activators of SR-BI mediated DiI-HDL uptake, primary screen, ldlA[mSR-BI] CHO cells, DiI fluorescence. 3 h; 100 = double the neutral-control signal. activation, % at 12.5 µM. 320,000 compounds, 0.096% hits. AID 504775, 2011;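 active = mean replicate activation of at least 60% and every replicate at or above 60%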;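 note: 0% = median plate neutral-control signal and 100% = twice that signal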
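Material: SR-BI-overexpressing, LDLR-lacking CHO cells | Dosing: Single compound concentration, delivered by pin transfer | Probe or stimulus: Labelled HDL, 10 µg/mL | Signal: Bottom-read cell fluorescence after medium removal, ex 550/em 595 nm | Schedule: 3 h, 37 °C | Evaluation: HDL uptake via cellular fluorescence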
ARNT TACC3 PPI = disruptors of ARNT/TACC3 protein interaction, primary screen, biochemical, AlphaScreen, single concentration. Transforming acidic coiled-coil-containing protein 3 (Homo sapiens), Q9Y6A5. AlphaScreen His-ARNT PAS-B/GST-TACC3 binding, luminescence; TACC3 fragment carries E629A point mutation. inhibition, % at 9.99 µM. 390,000 compounds, 0.66% hits;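 active = mean inhibition of replicates at least 50% and at least half of replicates each reaching 50%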;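 note: 0% = complete ARNT plus TACC3 wells and 100% = ARNT alone without TACC3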
miR122 inh = miR-122 Renilla sensor signal increase in Huh7, primary screen, miR-122 inhibitor project, cell-based, single point, plate reader. Huh7 miR-122 Renilla luciferase sensor, 48 h; neutral wells = 0, positive control = 100. activation (reporter increase), % at 12.5 µM. 340,000 compounds, 0.3% hits;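 active = mean replicate activation score at least 90 and every replicate individually at or above 90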;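 note: higher luciferase means less miR-122 activity so hits act as miR-122 inhibitors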
CAL PDZ FP-2 = untagged CAL PDZ binding inhibitors, primary screen, biochemical, fluorescence polarization, HTS; inhibition, % at 24.9 µM; purified CAL PDZ, TMR-peptide fluorescence polarization, 1 h; Golgi-associated PDZ and coiled-coil motif-containing protein (Homo sapiens), Q9HD26; 300,000 compounds, 0.92% hits;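 active = mean inhibition of at least 30% with at least half of replicates also reaching 30%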;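 note: 0% = DMSO neutral control and 100% = excess unlabeled competitor peptide PRC23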
The depositor's hits bear a star; [ ] = another dose, or the depositor's remark. Sampled rows, rich in hits. Any-hit rate of the full collection: about 2.1%.

Results for COc1ccc(Nc2sc(C(=O)c3ccc(Cl)cc3)c(N)c2C(=O)Nc2ccccc2OC)cc1 ?
CAL PDZ FP-1: 0; SR-BI HDL uptake: 93*; SR-BI uptake up: -93; ARNT TACC3 PPI: -21; miR122 inh: 20; CAL PDZ FP-2: -4

How did COC(=O)C[C@H]1C[C@@H]2c3cc(NC(=O)CC4CC4)ccc3O[C@@H]2[C@H](CO)O1 do in these assays?
ARNT TACC3 PPI: 1; miR122 inh: 1[16.7 µM]

What do the screens show for `COc1ccccc1C#Cc1ccc([C@H]2[C@H](CO)N3CCCCN(S(C)(=O)=O)C[C@@H]23)cc1`?
ARNT TACC3 PPI: 8; miR122 inh: 0[16.7 µM]

How did C[C@H](CO)N1C[C@H](C)[C@H](CN(C)Cc2ccc(C(=O)O)cc2)Oc2ccc(NC(=O)Nc3ccccc3)cc2C1=O do in these assays?
ARNT TACC3 PPI: -7; miR122 inh: -6[16.7 µM]

Results for CC(=O)c1ccc(OCC(O)CNCc2ccc3c(c2)OCO3)cc1 (stereo not drawn) ?
CAL PDZ FP-1: -2; SR-BI HDL uptake: 11; SR-BI uptake up: -11; ARNT TACC3 PPI: -20; CAL PDZ FP-2: 42*

What do the screens show for `Cc1noc(C)c1S(=O)(=O)Nc1ccc2c(c1)CC(=O)N([C@@H](C)CO)C[C@@H](C)[C@@H](CN(C)S(C)(=O)=O)O2`?
ARNT TACC3 PPI: -10; miR122 inh: 0[16.7 µM]

What do the screens show for `O=C(Nc1ccc(N2CCCC2)cc1)c1cccc(-c2cc3ccccc3oc2=O)c1`?
CAL PDZ FP-1: 1; SR-BI HDL uptake: 90*; SR-BI uptake up: -90; ARNT TACC3 PPI: 2; miR122 inh: -2; CAL PDZ FP-2: 10

Results for COCC(=O)Nc1ccc2c(c1)[C@H]1C[C@H](CC(=O)N3CCCCC3)O[C@@H](CO)[C@H]1O2 ?
ARNT TACC3 PPI: -4; miR122 inh: 0[16.7 µM]

How did CCOc1ccc(NC(=O)CN2CCN(CC(=O)Nc3cccc(F)c3)CC2)cc1 do in these assays?
CAL PDZ FP-1: 0; SR-BI HDL uptake: 50; SR-BI uptake up: -50; ARNT TACC3 PPI: 3; miR122 inh: 6; CAL PDZ FP-2: 20

How did O=S(=O)(CC(O)CS(=O)(=O)c1ccc(Cl)cc1)c1ccccc1 (stereo not drawn) do in these assays?
CAL PDZ FP-1: 0; SR-BI HDL uptake: -38; SR-BI uptake up: 38; ARNT TACC3 PPI: -1; CAL PDZ FP-2: 42*

Results for COc1ccc(CCNC(=O)c2ccc(N3CCCCS3(=O)=O)cc2)cc1OC ?
CAL PDZ FP-1: -2; SR-BI HDL uptake: 79*; SR-BI uptake up: -79; miR122 inh: -5; CAL PDZ FP-2: -5

How did COCC(=O)N(C)C[C@@H]1Oc2ncc(-c3ccccc3C)cc2C(=O)N([C@@H](C)CO)C[C@H]1C do in these assays?
ARNT TACC3 PPI: -6; miR122 inh: -3[16.7 µM]

Results for CN(C)NC(=S)Nc1ccc2nc(-c3ccccn3)c(-c3ccccn3)nc2c1 ?
CAL PDZ FP-1: -1; SR-BI HDL uptake: 8; SR-BI uptake up: -8; ARNT TACC3 PPI: 73*; miR122 inh: 1; CAL PDZ FP-2: -4

Results for Cc1nc(NC(=O)CC(C)C)sc1-c1csc(Nc2ccc(Cl)cc2)n1 ?
CAL PDZ FP-1: 0; SR-BI HDL uptake: 73*; SR-BI uptake up: -73; ARNT TACC3 PPI: 0; miR122 inh: 1; CAL PDZ FP-2: -2

How did COc1ccc(CCNC(=O)Cn2nnc(C(=O)Nc3ccc(Br)cc3)c2N)cc1OC do in these assays?
CAL PDZ FP-1: -3; SR-BI HDL uptake: 52; SR-BI uptake up: -52; ARNT TACC3 PPI: -6; miR122 inh: 5; CAL PDZ FP-2: -3

Results for COc1cc(NS(=O)(=O)c2ccc(C)c(C)c2)c(OC)cc1Cl ?
CAL PDZ FP-1: -6; ARNT TACC3 PPI: -5; miR122 inh: 226*; CAL PDZ FP-2: -3

How did Cc1ccc(/C=N/NC(=O)c2cc(-c3ccc(C)o3)[nH]n2)cc1 do in these assays?
CAL PDZ FP-1: -3; ARNT TACC3 PPI: -1; miR122 inh: 11; CAL PDZ FP-2: 8

How did COc1ccc(C)cc1-n1c(=O)c2ccccc2c2ccccc2c1=O do in these assays?
CAL PDZ FP-1: -1; SR-BI HDL uptake: 14; SR-BI uptake up: -14; ARNT TACC3 PPI: -12; CAL PDZ FP-2: active

How did COCc1cn(CC[C@H]2CC[C@@H](NC(=O)c3ccncc3)[C@H](CO)O2)nn1 do in these assays?
ARNT TACC3 PPI: -47

How did C[C@@H]1CCCCO[C@H](CN(C)C(=O)NC2CCCCC2)[C@H](C)CN([C@@H](C)CO)C(=O)c2cc(NS(=O)(=O)c3ccccc3)ccc2O1 do in these assays?
ARNT TACC3 PPI: 7; miR122 inh: -6[16.7 µM]

How did COc1ccc(NC(=O)N[C@H]2CC[C@H](CCn3cc(C4(O)CCCC4)nn3)O[C@@H]2CO)cc1 do in these assays?
ARNT TACC3 PPI: -10

Results for COc1ccc(S(=O)(=O)Nc2ccc3c(c2)C(=O)N([C@@H](C)CO)C[C@H](C)[C@@H](CN(C)S(=O)(=O)c2c(C)noc2C)OCCCC[C@@H](C)O3)cc1 ?
ARNT TACC3 PPI: 13; miR122 inh: 11[16.7 µM]

Results for C[C@H](CO)N1C[C@H](C)[C@H](CN(C)C(=O)Nc2ccc(F)cc2)Oc2ncc(C#Cc3cccc(F)c3)cc2C1=O ?
miR122 inh: -1[16.7 µM]

How did CCC(C)(C(=O)NC1CCCCC1)N(C)C(=O)c1ccccn1 (stereo not drawn) do in these assays?
CAL PDZ FP-1: 0; SR-BI HDL uptake: -7; SR-BI uptake up: 7; ARNT TACC3 PPI: -3; miR122 inh: 2; CAL PDZ FP-2: 53*

Results for COC(=O)Cc1nnc(Nc2cccc(C)c2)c2ccccc12 ?
CAL PDZ FP-1: -1; SR-BI HDL uptake: 12; SR-BI uptake up: -12; ARNT TACC3 PPI: 3; miR122 inh: -5; CAL PDZ FP-2: 30*

How did O=C(CC1S/C(=N/N=C/c2cccs2)NC1=O)Nc1ccccc1F (stereo not drawn) do in these assays?
CAL PDZ FP-1: 10; SR-BI HDL uptake: 80*; SR-BI uptake up: -80; ARNT TACC3 PPI: 20; CAL PDZ FP-2: -2

What do the screens show for `O=C(c1ccc2ncsc2c1)N1CCCCC1`?
CAL PDZ FP-1: -1; SR-BI HDL uptake: -17; SR-BI uptake up: 17; ARNT TACC3 PPI: -3; miR122 inh: -8; CAL PDZ FP-2: -2
